From ChEMBL document CHEMBL3244051, “15,15-Ketals of natural prostaglandins and prostaglandin analogues. Synthesis and biological activities” (1978) come the findings set out here.

The subject of assay [1] is Rattus norvegicus. The assay is described as follows: Abortifacient activity in sc dosed early pregnant Wistar rat assessed as decrease in serum progesterone level administered in benzyl benzoate and castor oil on day 4 to day 7 of gestation measured on day 3, 5, 7 and 9 of gestation by RIA relative to PGF2alpha. Format: functional. The gist of the method: (§1)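 Female Wistar rats mated at proestrus; sperm in vaginal smear next day defines day 1 of gestation. Dosed sc in 0.2 mL oil (benzyl benzoate:castor oil 1:3) on days 4–7; 4 rats/group. Orbital plexus blood taken days 3, 5, 7, 9 for serum progesterone by RIA; rats killed day 9, uteri inspected for abortion.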

A short description of assay [2]: […] activity in rat uterus assessed as uterine contraction relative to PGF2alpha. Format: functional. The gist of the method:
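Isolated rat uterine horns held in salt solution matching extracellular fluid; contractions recorded isotonically as length change. One horn of each animal received test agent, the other the reference, in separate organ baths; n = 4 paired comparisons. Contraction height (mm) analysed by analysis of variance.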

The test system of assay [3] is Rattus norvegicus. The assay is described as follows: Abortifacient activity in sc dosed early pregnant Wistar rat assessed as decrease in serum progesterone level measured per animal administered in benzyl benzoate and castor oil on day 4 to day 7 of gestation measured on day 3, 5, 7 and 9 of gestation by RIA. Format: functional. Summed up:
as §1

A further assay deals with Ileum. The experiment in a line: Contraction of guinea pig ileum relative to PGF2alpha. Type of assay: functional, Cavia porcellus.

Activity calls are given as the source filed them. The rule behind the calls is not given here. A value given as a limit tells only on which side of the number the result lay.

Take `CCCCCC1(/C=C/[C@@H]2[C@@H](C/C=C\CCCC(=O)OC)[C@@H](O)C[C@H]2O)OCC(C)(C)CO1`: the “fold change (FC)” value in the assay on Rattus norvegicus [1] is recorded as <0.3; in assay [2] it was <0.1.
Consider `O=C(O)CCC/C=C\C[C@@H]1[C@@H](/C=C/C2(COc3ccccc3)OCCO2)[C@H](O)C[C@@H]1O`, for which the result in the assay on Rattus norvegicus [1] was Active.
For the compound `CCCCC[C@H](O)/C=C/[C@@H]1[C@@H](C/C=C\CCCC(=O)O)[C@@H](O)C[C@H]1O` [DINOPROST], the Activity with Rattus norvegicus [3] came out at 0.3 mg/day.
As for `CCCCCC1(/C=C/[C@@H]2[C@@H](C/C=C\CCCC(=O)OC)[C@@H](O)C[C@H]2O)OCCCO1`, the results for the “fold change (FC)” value (with Rattus norvegicus [1]; in assay [2]) were <0.3 and <0.1, respectively.
For `COC(=O)CCC/C=C\C[C@@H]1[C@@H](/C=C/C2(c3ccc(Cl)cc3)OCCO2)[C@H](O)C[C@@H]1O`, in that order: 10 and 10.
`CCCCCC(/C=C/[C@@H]1[C@@H](C/C=C\CCCC(=O)OC)[C@@H](O)C[C@H]1O)(OC)OC`: the “fold change (FC)” value is <0.1 with Ileum, <0.1 in the assay on Rattus norvegicus [1] and 0.1 in assay [2].
In the case of `CCCCCC1(CC[C@@H]2[C@@H](C/C=C\CCCC(=O)OC)[C@@H](O)C[C@H]2O)OCCO1`, the “fold change (FC)” value in the assay with Rattus norvegicus [1] is given as <0.3; in assay [2] it was 1.
Regarding `COC(=O)CCC/C=C\C[C@@H]1[C@@H](CCC2(COc3ccccc3)OCCO2)[C@H](O)C[C@@H]1O`, the “fold change (FC)” value in the assay with Rattus norvegicus [1] was 10; in assay [2] it was >10.
On to `COC(=O)CCC/C=C\C[C@@H]1[C@@H](/C=C/C2(COc3cccc(C(F)(F)F)c3)OCCO2)[C@H](O)C[C@@H]1O`, for which the “fold change (FC)” value is on record as <0.1 in the assay with Ileum, 10 in the assay on Rattus norvegicus [1] and >10 in assay [2].
For `COC(=O)CCC/C=C\C[C@@H]1[C@@H](/C=C/C2(COc3ccccc3)OCCO2)[C@H](O)C[C@@H]1O`, in that order: <0.1, 100 and >10.
Take `O=C(O)CCC/C=C\C[C@@H]1[C@@H](/C=C/C2(COc3ccccc3)OCCO2)[C@H](O)C[C@@H]1O` [ETIPROSTON]: the results for the “fold change (FC)” value (in the assay on Ileum; in the assay with Rattus norvegicus [1]; in assay [2]) were 0.1, 10 and 10, respectively.
On to `COC(=O)CCC/C=C\C[C@@H]1[C@@H](/C=C/C2(CCc3ccccc3)OCCO2)[C@H](O)C[C@@H]1O`, for which the “fold change (FC)” value in the assay with Rattus norvegicus [1] is listed as 30; in assay [2], >10.
Turning to `CCCCOC(=O)CCC/C=C\C[C@@H]1[C@@H](/C=C/C2(COc3ccccc3)OCCO2)[C@H](O)C[C@@H]1O`, the “fold change (FC)” value is 30 in the assay with Rattus norvegicus [1] and 10 in assay [2].
In the case of `CCCCCC1(/C=C/[C@@H]2[C@@H](C/C=C\CCCC(=O)O)[C@@H](O)C[C@H]2O)OCCO1`, the “fold change (FC)” value in the assay with Rattus norvegicus [1] came out at 1; in assay [2], 5.
As for `COC(=O)CCC/C=C\C[C@@H]1[C@@H](/C=C/C2(COc3ccc(F)cc3)OCCO2)[C@H](O)C[C@@H]1O`, the “fold change (FC)” value (in the assay with Rattus norvegicus [1]; in assay [2]) was 10 in each case.
In the case of `CCCCCC1(/C=C/[C@@H]2[C@@H](C/C=C\CCCC(=O)OC)[C@@H](O)C[C@H]2O)OCCO1`, the “fold change (FC)” value was determined as 0.1 in the assay on Ileum, 1 with Rattus norvegicus [1] and 5 in assay [2].
As to `NC(CO)(CO)CO.O=C(O)CCC/C=C\C[C@@H]1[C@@H](/C=C/C2(COc3ccccc3)OCCO2)[C@H](O)C[C@@H]1O`, in assay [2], the “fold change (FC)” value is listed as >10.
